Activity calls are given as the source filed them.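 Rule for the calls, unless noted: active = viability at or below 10% of carrier control in both of two separate runs; inconclusive = viability at or below 10% in only one of the two runs; inactive = the rest.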
Experiments:
[1] = SK-BR-3 cell growth inhibitors, pilot screen, 24 h, human (AID 572); conditions: SK-BR-3 viability, CellTiter-Glo luminescence, at 10 µM, stronger effect = lower value;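 note: compound exposure lasted between 18 and 24 h rather than exactly 24 h; 100% = carrier-treated control wells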
[2] = HUVEC growth inhibition – cell-based, human, primary screen (AID 575;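 active = viability at or below 30% in both replicate assays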;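 note: 100% = median of untreated cell wells with 0.1% DMSO on each plate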); conditions: HUVEC proliferation, CellTiter-Glo luminescence, 72 h; at 10 µM; stronger effect = lower value
Outline: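 Assay system: Primary human umbilical vein endothelial cells | Quantity: 1250 cells per well | Medium: Supplemented EBM, 2% fetal bovine serum | Detection: CellTiter-Glo luminescence measuring cellular ATP | Read-out: % viability vs DMSO wells | Plate: Collagen-coated 384-well format | Times: 72 h exposure, 37 °C, 5% CO2, 30 min RT equilibration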

[3] = growth inhibitors of H69AR lung tumor, primary screen, human, duplicate replicates (AID 580;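 active = viability at or under a set limit in both replicates, limit being median viability minus 3 SD, cut at about 48% in these data, passing the limit was not always enough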;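 note: 100% = mean luminescence of untreated wells and 0% = no signal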); conditions: H69AR lung tumor cells viability, ATP luminescence, 72 h; at 10 µM; stronger effect = lower value
[4] = reversal of MRP1-mediated doxorubicin resistance, pilot screen, H69AR cells, doxorubicin co-treatment (AID 601;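 active = viability loss from added drug above about 55%, and viability with drug at most 40%, in both replicates, limit read from the data, passing the limit was not always enough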); conditions: CellTiter-Glo, 72 h, at 10 µM; for differential viability (reversal): stronger effect = higher value
[5] = 384-well plate pilot, post-Golgi transport modulator project, inhibition of yeast transport mutant growth (AID 636; in the data active = inhibition above about 31%); conditions: absorbance 615 nm, about 18 h, stronger effect = higher value
[6] = growth suppression of yeast trafficking mutant, preliminary HTS, modulators of trafficking downstream of Golgi apparatus project, 1536-format plate, OD 615 nm (AID 637; in the data active = inhibition above about 30%); conditions: yeast transport mutant growth, absorbance 615 nm, 18 h; stronger effect = higher value
[7] = H69AR cells + 2 uM doxorubicin, measured here: viability with 2 uM doxorubicin, stronger effect = lower value
[8] = H69AR cells, compound alone cytotoxicity

| Compound | viability [1] | viability [2] | viability [3] | differential viability (reversal) ([4]; H69AR cells + 2 uM doxorubicin) | viability [4, 7] [%] | viability [4, 8] [%] | inhibition [5] | inhibition [6] |
| --- | --- | --- | --- | --- | --- | --- | --- | --- |
| CCOc1ccc(-c2cc(C(=O)N3CCN(c4ccccn4)CC3)c3ccccc3n2)cc1 | 127% (inactive) | 43.5% (inactive) | 12.5% (active) | -66.7% (inactive) | 79.2 | 12.5 | 0.13% (inactive) | -0.49% (inactive) |
| Cc1ccc(CCNC(=O)C2CCC(=O)N2C2CCCC2)cc1 (centres undefined) | 79% (inactive) | 99.7% (inactive) | 94.9% (inactive) | 13% (inactive) | 81.9 | 94.9 | -2.08% (inactive) | 0% (inactive) |
| Cc1nc(CCNS(=O)(=O)c2cccs2)cs1 | 86% (inactive) | 105% (inactive) | 97.5% (inactive) | 11.5% (inactive) | 86 | 97.5 | 7.92% (inactive) | -12.8% (inactive) |
| c1ccc(CSc2nnc(-c3cccs3)n2Cc2ccco2)cc1 | 86% (inactive) | 90.3% (inactive) | 83.2% (inactive) | -0.12% (inactive) | 83.4 | 83.2 | 1.37% (inactive) | -0.65% (inactive) |
| COCCCNCC(=O)Nc1ccc(OC(F)(F)F)cc1 | 102% (inactive) | 113% (inactive) | 98.5% (inactive) | 13% (inactive) | 85.5 | 98.5 | -9.2% (inactive) | -5.82% (inactive) |
| COc1ccc(-c2ccc(=O)n(Cc3cc(=O)n4ccccc4n3)n2)cc1 | 102% (inactive) | 107% (inactive) | 97% (inactive) | 5.91% (inactive) | 91.1 | 97 | -3.38% (inactive) | 4.36% (inactive) |
| Cn1c(=O)c2c(nc(CN3CCCCC3)n2CCCc2ccccc2)n(C)c1=O | 122% (inactive) | 103% (inactive) | 81.7% (inactive) | 0.72% (inactive) | 81 | 81.7 | -1.3% (inactive) | 6.23% (inactive) |
| CCOC(=O)c1[nH]c2ccc(F)cc2c1NC(=O)C(C)N1CCc2cc(OC)c(OC)cc2C1 (centres undefined) | 99% (inactive) | 57.9% (inactive) | 13.5% (active) | -55.2% (inactive) | 68.7 | 13.5 | -3.42% (inactive) | 7.87% (inactive) |
| O=C(CCCSc1nc2ccccc2s1)NC1=NCCS1 | 86% (inactive) | 102% (inactive) | 93.7% (inactive) | -4.02% (inactive) | 97.8 | 93.7 | -7.53% (inactive) | 1.82% (inactive) |
| CCCN1CCN(C(=O)Cn2cccc2C(=O)c2ccccc2)CC1 | 84% (inactive) | 99.9% (inactive) | 100% (inactive) | 17.8% (inactive) | 82.2 | 100 | -2.27% (inactive) | 1.27% (inactive) |
| CS(=O)(=O)N(CC(=O)NCc1ccncc1)Cc1ccc(Cl)cc1 | 104% (inactive) | 101% (inactive) | 98.3% (inactive) | 0.52% (inactive) | 97.8 | 98.3 | -8.36% (inactive) | 0.81% (inactive) |
| O=C(CSc1nc2ccccc2c(=O)n1Cc1ccco1)NCc1ccccc1 | 72% (inactive) | 82.6% (inactive) | 89.4% (inactive) | 3.12% (inactive) | 86.3 | 89.4 | -8.63% (inactive) | 0.73% (inactive) |
| Cc1cc(=O)n(CCO)c(O)c1C#N | 81.5% (inactive) | 107% (inactive) | 95.1% (inactive) | -5.74% (inactive) | 101 | 95.1 | -3.95% (inactive) | 22.8% (inactive) |
| Nc1cccc(C(=O)O)c1 | 129% (inactive) | 98.2% (inactive) | 94.8% (inactive) | 7.12% (inactive) | 87.7 | 94.8 | 1.82% (inactive) | 0.33% (inactive) |
| Cc1cc(NCC2CCCO2)n2c(nc3ccccc32)c1C#N (centres undefined) | 79% (inactive) | 81.2% (inactive) | 71% (inactive) | 38.9% (inactive) | 32.1 | 71 | -6.44% (inactive) | 1.61% (inactive) |
| Nc1cc(N)nc(SCc2ccccc2)n1 | 94% (inactive) | 90.8% (inactive) | 85.6% (inactive) | -6.86% (inactive) | 92.4 | 85.6 | -0.68% (inactive) | 9.27% (inactive) |
| COc1cc(-c2nc(S(=O)(=O)c3ccc(C)cc3)c(N(C)C)o2)cc(OC)c1OC | 71% (inactive) | 93.2% (inactive) | 87.9% (inactive) | 1.51% (inactive) | 86.3 | 87.9 | -8.4% (inactive) | -1.09% (inactive) |
| CCN(CC)CCN1C(=O)C(=O)/C(=C(/O)c2ccc(OC(C)C)cc2)C1c1ccncc1 (centres undefined) | 133% (inactive) | 112% (inactive) | 91.1% (inactive) | 6.59% (inactive) | 84.5 | 91.1 | -6.76% (inactive) | 3.09% (inactive) |
